Measured values pooled from the literature.
PKN1: Serine/threonine-protein kinase N1 (PKN1, Homo sapiens, UniProt Q16512)
PIK3C2G: Phosphatidylinositol 3-kinase C2 domain-containing subunit gamma (PIK3C2G, Homo sapiens, UniProt O75747)

N#C/C(=C\c1ccc(O)c(O)c1)C(N)=S  activity vs control (PKN1; enzyme activity; inhibitor; 1 µM): 69%
Nc1ncc(-c2nc(N3CCOCC3)nc(N3CCOCC3)n2)c(C(F)F)n1  remaining binding (PIK3C2G; binding; competition with immobilised ligand; 10 µM): 0.75%
CN(C)C(=O)COC(=O)Cc1ccc(OC(=O)c2ccc(NC(=N)N)cc2)cc1  inhibition (Cathepsin L2 (CTSV, Homo sapiens, UniProt O60911); enzyme activity; inhibitor; 10 µM): 1%
CC(=O)c1c(O)c(C)c(O)c(Cc2c(O)c3c(c(C(=O)/C=C/c4ccccc4)c2O)OC(C)(C)C=C3)c1O  activity vs control (PKN1; enzyme activity; inhibitor; 1 µM): 84%
CN1CCC(C(c2ccccc2)c2ccccc2)CC1  koff (Histamine H1 receptor (HRH1, Homo sapiens, UniProt P35367); binding): 0.133 s⁻¹
CCOC(=O)c1ccc(OC(=O)CCCCCNC(=N)N)cc1  inhibition (Matrix metalloproteinase-9 (MMP9, Homo sapiens, UniProt P14780, Q279R); enzyme activity; inhibitor; 10 µM): 13%
COc1ccc2c(c1)/C(=C/c1cnc[nH]1)C(=O)N2  activity vs control (PKN1; enzyme activity; inhibitor; 1 µM): 55%
COc1ncccc1-c1cnn2ccc(N3CCN(C(=O)OC(C)C)CC3)nc12  remaining binding (PIK3C2G; binding; competition with immobilised ligand; 1 µM): 94%
Cc1nn(C)cc1-c1nc2c(N3CCN(Cc4ccc(Cl)cc4)CC3)c(Cl)cnc2[nH]1  remaining binding (Cyclin-dependent kinase 18 (CDK18, Homo sapiens, UniProt Q07002); binding; competition with immobilised ligand; 1 µM): 100%
CN1CC[C@]2(C)c3cc(OC(=O)Nc4ccccc4)ccc3N(C)[C@H]12  inhibition (Muscarinic acetylcholine receptor M4 (CHRM4, Homo sapiens, UniProt P08173); ligand displacement; radioligand; 10 µM): 0%
